From article PMC4709821 (ACS Infectious Diseases, 2015)
In brackets after ≈: the same amount, converted by molar mass.

Assays:
[1] = system: Rlm1-lacZ reporter of CWIP activity; test: Rlm1-lacZ cell wall integrity pathway; format: cell-based, S. cerevisiae; conditions: exposure of cells harboring the reporter plasmid
Procedure, shortened: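 S. cerevisiae CRY2 (W303 background) carried a plasmid with lacZ driven by two consensus Rlm1 binding sites. Cells were grown overnight in SC lacking uracil at 30 °C, diluted to 0.1 OD600 in YPD and grown to 0.4. They were dispensed at 0.05 OD600, and test compound was pinned in. Plates stood 4 h at room temperature before Gal-Screen luminescence read-out against solvent wells. Values are the mean of three replicates.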

[2] = system: Mpk1 phosphorylation; test: Western blot of Mpk1 phosphorylation in C. neoformans; format: cell-based; conditions: exponential phase cells, MPK1-FLAG strain
[3] = system: C. neoformans; test: Alamar blue viability assay with and without 1 M sorbitol; format: cell-based, Cryptococcus neoformans
Procedure, shortened: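 C. neoformans was grown overnight in YPD at 30 °C and seeded at 1.5 × 10^4 cells/mL into a dilution series of test compound, in synthetic complete medium with or without 1 M sorbitol. Plates ran 24 h at 37 °C, then Alamar blue (1:10) was added for 2 h at 37 °C. Fluorescence (Ex 544/Em 590) was compared to DMSO wells, and IC50 was obtained by curve fitting.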

[4] = system: C. neoformans H99 cells; test: Checkerboard assay of interaction with caspofungin; format: cell-based, Cryptococcus neoformans
[5] = system: HEK293 cells; test: Mammalian cell cytotoxicity; format: cell-based, human; conditions: higher concentrations not tested
[6] = Stability in human plasma; format: in vitro ADME; conditions: after 5 h of incubation
[7] = Stability in mouse plasma; format: in vitro ADME; conditions: after 5 h of incubation
[8] = system: protein kinase C 1 (Pkc1); test: Cellular protein kinase C activity; format: biochemical, C. neoformans; conditions: cell lysates
Procedure, shortened: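 Cells were grown overnight in YPD at 30 °C, washed three times in DPBS, adjusted to 1 × 10^7 cells/mL and lysed with glass beads in kit extraction buffer. Equal total protein plus a dilution series of test compound went into each reaction with a fluorescent Pkc1-specific substrate for 30 min. Products were separated on agarose gel, quantified by densitometry and expressed as % of DMSO reactions. Staurosporine served as reference inhibitor.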

[9] = system: C. neoformans strain CM108; test: MIC at 30 and 37 °C with strain CM108; format: cell-based; conditions: Cryptococcus neoformans
Procedure, shortened: (§1)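 MIC was determined by the CLSI-approved method, read at a 72 h end point. Congenic CM108 and mpk1Δ strains came from the Fungal Genetics Stock Center. CM108 was tested at 30 and 37 °C and mpk1Δ at 30 °C.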

[10] = system: C. neoformans mpk1Δ; test: MIC against the congenic mpk1Δ strain; format: cell-based, Cryptococcus neoformans; conditions: 30 °C
Procedure, shortened: as §1

[11] = system: C. neoformans; conditions: cited from earlier work

Structure (SMILES): O=S(=O)(O)c1cc(Nc2nc(Nc3ccccc3)nc(N(CCO)CCO)n2)ccc1/C=C/c1ccc(Nc2nc(Nc3ccccc3)nc(N(CCO)CCO)n2)cc1S(=O)(=O)O [Calcofluor white]
- increase in β-galactosidase activity [1]: 5 fold
- Mpk1 phosphorylation caused by the agent alone [2]: induced phosphorylation of Mpk1

Structure (SMILES): Cc1ccc(C(C)C)c(OCCn2c(S)nc3ccccc32)c1 [Compound 1, 1-(2-(2-isopropyl-5-methylphenoxy)ethyl)-1H-benzo[d]imidazole-2(3H)-thione]
- sorbitol suppression of anticryptococcal activity [3]: sorbitol-suppressable
- fractional inhibitory concentration index (FICI) ([4]; combination of 1 with caspofungin, 1 at 2-fold below its MIC): 0.625
- reduction of the concentration of caspofungin needed to inhibit C. neoformans ([4]; subinhibitory concentrations of 1): 8 fold
- concentration up to which nontoxic [5]: ≥ 80 µM
- remaining intact in plasma [6]: 100%
- remaining intact in plasma [7]: 100%
- protein kinase C activity as percentage of DMSO-treated samples ([8]; concentrations as high as 10-fold above its MIC): 91 ± 3%
- MIC ([9]; CM108, 30 °C): 16 µg/mL (≈ 49 µM)
- MIC ([9]; CM108, 37 °C): 8 µg/mL (≈ 24.5 µM)
- activity against strain from which MPK1 has been deleted [10]: active

Structure (SMILES): CCN(CC)CCOc1ccc(C(=C(Cl)c2ccccc2)c2ccccc2)cc1 [clomiphene]
- AK signal / cell lysis ([11]; positive control of the screen): strong AK signal

Structure (SMILES): OC(Cn1cncn1)(Cn1cncn1)c1ccc(F)cc1F [fluconazole]
- AK activity compared to solvent controls [11]: no increase

Structure (SMILES): CN[C@@H]1C[C@H]2O[C@@](C)([C@@H]1OC)n1c3ccccc3c3c4c(c5c6ccccc6n2c5c31)C(=O)NC4 [staurosporine, reference compound]
- reduction in Pkc1 activity ([8]; data not shown): 25%
